Source: ChEMBL document CHEMBL3400011, “Canthinone alkaloids are novel protein tyrosine phosphatase 1B inhibitors” (Bioorg Med Chem Lett, 2015)

How the values were obtained:
[1] = biological target: T1, Tyrosine-protein phosphatase non-receptor type 1 (Homo sapiens) (UniProt P18031); assay: Inhibition of PTP1B (unknown origin) assessed as inhibition rate at 100 uM
T1 sequence (whole entry): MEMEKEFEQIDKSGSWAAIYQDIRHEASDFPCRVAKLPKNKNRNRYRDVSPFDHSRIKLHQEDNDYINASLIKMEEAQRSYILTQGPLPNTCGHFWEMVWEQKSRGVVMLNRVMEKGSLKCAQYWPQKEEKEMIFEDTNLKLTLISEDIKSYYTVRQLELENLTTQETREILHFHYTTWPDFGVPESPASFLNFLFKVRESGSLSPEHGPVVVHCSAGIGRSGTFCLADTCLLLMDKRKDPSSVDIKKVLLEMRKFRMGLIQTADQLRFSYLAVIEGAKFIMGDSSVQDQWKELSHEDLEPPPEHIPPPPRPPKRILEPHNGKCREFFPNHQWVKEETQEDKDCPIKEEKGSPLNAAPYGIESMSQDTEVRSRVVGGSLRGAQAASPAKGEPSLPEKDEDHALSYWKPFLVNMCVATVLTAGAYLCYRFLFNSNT
Procedure, shortened: (§1)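 PTP1B enzymatic assay with RK-682 as the positive control. For the single-point screen, compounds were tested at a final 100 µM. For dose–response, inhibition was measured over a range of compound concentrations, and IC50 was obtained by regression analysis.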

Homo sapiens [2] = organism: Homo sapiens; assay: Ratio of inhibition rate for PTP1B (unknown origin) at 75 uM to inhibition rate for TCPTP (unknown origin) at 75 uM
Homo sapiens [3] = organism: Homo sapiens; assay: Ratio of inhibition rate for PTP1B (unknown origin) at 75 uM to inhibition rate for VHR (unknown origin) at 75 uM
Homo sapiens [4] = organism: Homo sapiens; assay: Ratio of inhibition rate for PTP1B (unknown origin) at 75 uM to inhibition rate for SHP1 (unknown origin) at 75 uM
Homo sapiens [5] = organism: Homo sapiens; assay: Ratio of inhibition rate for PTP1B (unknown origin) at 75 uM to inhibition rate for SHP2 (unknown origin) at 75 uM
[6] = biological target: T2, Tyrosine-protein phosphatase non-receptor type 1 (Homo sapiens, UniProt P18031); assay: Inhibition of PTP1B (unknown origin); procedure, shortened: as §1
T2 sequence (P18031 whole entry): T1 sequence (whole entry)

[7] = biological target: T2, Tyrosine-protein phosphatase non-receptor type 1; assay: Non-competitive inhibition of PTP1B (unknown origin) assessed as hydrolysis of para-nitrophenylphosphate by Lineweaver-Burk plot
Procedure, shortened: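 Kinetic study of PTP1B varying both compound and p-nitrophenylphosphate substrate concentrations. Mode was read from Lineweaver–Burk plots. Slopes from those plots were replotted against compound concentration (secondary plot), and Ki was calculated from that plot.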

[8] = biological target: T1, Tyrosine-protein phosphatase non-receptor type 1 (Homo sapiens); assay: Inhibition of PTP1B (unknown origin) assessed as inhibition rate at 75 uM
[9] = biological target: T3, Tyrosine-protein phosphatase non-receptor type 2 (Homo sapiens) (UniProt P17706); assay: Inhibition of TCPTP (unknown origin) assessed as inhibition rate at 75 uM
T3 sequence (whole entry): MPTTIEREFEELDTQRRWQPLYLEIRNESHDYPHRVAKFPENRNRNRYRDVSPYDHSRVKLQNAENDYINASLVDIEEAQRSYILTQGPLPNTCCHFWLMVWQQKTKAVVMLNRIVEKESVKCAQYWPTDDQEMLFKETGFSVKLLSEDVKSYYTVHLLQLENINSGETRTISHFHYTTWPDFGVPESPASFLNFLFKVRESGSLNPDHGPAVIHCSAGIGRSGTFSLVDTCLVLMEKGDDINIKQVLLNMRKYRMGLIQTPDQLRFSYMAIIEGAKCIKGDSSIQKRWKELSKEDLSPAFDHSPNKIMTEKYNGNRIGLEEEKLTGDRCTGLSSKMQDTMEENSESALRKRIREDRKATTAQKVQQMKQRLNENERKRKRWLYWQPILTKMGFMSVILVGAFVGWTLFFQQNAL

[10] = biological target: Dual specificity protein phosphatase 3 (Homo sapiens) (UniProt P51452); assay: Inhibition of VHR (unknown origin) assessed as inhibition rate at 75 uM
[11] = biological target: Tyrosine-protein phosphatase non-receptor type 6 (Homo sapiens) (UniProt P29350); assay: Inhibition of SHP1 (unknown origin) assessed as inhibition rate at 75 uM
[12] = biological target: T4, Tyrosine-protein phosphatase non-receptor type 11 (Homo sapiens) (UniProt Q06124); assay: Inhibition of SHP2 (unknown origin) assessed as inhibition rate at 75 uM
T4 sequence (whole entry): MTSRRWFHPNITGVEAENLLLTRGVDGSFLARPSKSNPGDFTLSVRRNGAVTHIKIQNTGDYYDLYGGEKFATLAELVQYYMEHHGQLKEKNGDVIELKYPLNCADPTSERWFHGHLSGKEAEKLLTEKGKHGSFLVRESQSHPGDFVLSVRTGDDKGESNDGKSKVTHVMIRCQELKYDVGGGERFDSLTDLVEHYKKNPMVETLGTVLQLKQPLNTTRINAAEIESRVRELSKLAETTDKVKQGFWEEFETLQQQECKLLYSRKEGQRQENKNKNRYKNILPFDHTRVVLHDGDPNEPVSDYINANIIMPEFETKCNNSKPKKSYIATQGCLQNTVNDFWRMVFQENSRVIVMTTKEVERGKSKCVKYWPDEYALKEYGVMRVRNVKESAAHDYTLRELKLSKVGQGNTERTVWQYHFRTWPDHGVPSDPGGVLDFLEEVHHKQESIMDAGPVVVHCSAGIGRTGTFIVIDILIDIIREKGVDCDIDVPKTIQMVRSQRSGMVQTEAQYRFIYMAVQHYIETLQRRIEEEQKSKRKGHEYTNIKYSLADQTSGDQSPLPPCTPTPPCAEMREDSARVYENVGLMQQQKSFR

HepG2 = assay: Induction of Akt phosphorylation in insulin-stimulated human HepG2 cells assessed as pAkt/Akt ratio at 50 uM after 5 mins by western blotting analysis relative to control; format: functional
Procedure, shortened: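 HepG2 cells were treated with compound at 50 µM, then stimulated with insulin. pAkt was assessed by western blotting at 0 and 5 min after insulin. DMSO served as the negative control and sodium orthovanadate (200 µM) as the positive control. Values are expressed relative to control.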

Tyrosine-protein phosphatase non-receptor type 6 (Homo sapiens), sequence (P29350 whole entry): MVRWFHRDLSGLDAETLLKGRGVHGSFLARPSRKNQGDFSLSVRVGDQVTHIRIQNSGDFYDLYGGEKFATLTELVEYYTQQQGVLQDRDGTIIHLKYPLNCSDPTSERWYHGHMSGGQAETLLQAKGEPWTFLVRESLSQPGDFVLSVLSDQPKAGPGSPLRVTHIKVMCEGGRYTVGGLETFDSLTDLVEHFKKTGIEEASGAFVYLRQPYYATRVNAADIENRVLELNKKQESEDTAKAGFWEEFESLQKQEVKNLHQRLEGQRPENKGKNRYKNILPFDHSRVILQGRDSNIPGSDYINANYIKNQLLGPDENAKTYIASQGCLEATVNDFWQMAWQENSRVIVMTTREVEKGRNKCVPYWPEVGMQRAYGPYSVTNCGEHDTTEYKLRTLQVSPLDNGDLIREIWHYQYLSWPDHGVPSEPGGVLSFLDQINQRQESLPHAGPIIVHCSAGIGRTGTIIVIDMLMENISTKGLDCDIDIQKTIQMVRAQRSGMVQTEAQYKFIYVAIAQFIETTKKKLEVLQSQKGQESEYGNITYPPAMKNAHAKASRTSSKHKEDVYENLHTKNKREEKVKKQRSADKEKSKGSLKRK
Dual specificity protein phosphatase 3 (Homo sapiens), sequence (P51452 whole entry, looked up): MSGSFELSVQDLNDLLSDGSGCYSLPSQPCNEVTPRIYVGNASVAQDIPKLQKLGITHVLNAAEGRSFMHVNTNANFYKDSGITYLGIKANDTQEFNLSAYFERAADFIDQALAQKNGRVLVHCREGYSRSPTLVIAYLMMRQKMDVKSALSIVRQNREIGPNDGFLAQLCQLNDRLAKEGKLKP

Row | Structure (SMILES) | inhibition [1] [%] | other results
1 | Cc1c2[nH]c3ccccc3c2cc[n+]1[O-] | -3 | 
2 | COC(=O)c1cc2c(cn1)[nH]c1ccccc12 | 23 | 
3 | COc1cnc(C(O)CO)c2[nH]c3ccccc3c12 (configuration not stated) | 10.5 | 
4 | O=C1NC(=O)c2[nH]c3ccccc3c2C1=O | 80.7 | 
5 | CCn1ccc2c3n(c(=O)c(=O)cc1-3)c1ccccc21 | 63.4 | 
6 | COc1cnc(C(OC)OC(C)=O)c2[nH]c3ccccc3c12 (configuration not stated) | 11.6 | 
7 | Cc1nccc2c1[nH]c1ccccc12 | 7.7 | 
8 | CCCC1NC(C(=O)O)Cc2c1[nH]c1ccccc21 (configuration not stated) | 46.9 | 
9 | O=C(O)CCc1nccc2c1[nH]c1ccccc12 | 39.3 | 
10 | COc1c(O)c2nccc3c4ccccc4n(c1=O)c23 | 55.9 | 
11 | CCCC1NC(C(=O)OC)Cc2c1[nH]c1ccccc21 (configuration not stated) | 7.9 | 
12 | COc1c2n(C)ccc3c-2n(c(=O)c1=O)c1ccccc31 | 76.6 | 
13 | COn1c(=O)cc2c3ccccc3n3c(=O)ccc1c23 | 31.2 | 
14 | C=Cc1ncc(OC)c2c1[nH]c1c(OC)cccc12 | 40.3 | 
15 | COCc1nccc2c1[nH]c1ccccc12 | 27.4 | 
16 | COc1c(O)c(=O)n2c3ccccc3c3ccnc1c32 | 42.8 | 
17 | Cc1c2n(C)ccc3c-2n(c(=O)c1=O)c1ccccc31 |  | Ratio (Homo sapiens [2]): 1.9; Ratio (Homo sapiens [3]): 3.5; Ratio (Homo sapiens [4]): 3.8; Ratio (Homo sapiens [5]): 3.8; IC50 [6]: 24.7 µM; Ki [7]: 19.9 µM; inhibition [8]: 92.1%; inhibition [9]: 49.7%; inhibition [10]: 26.5%; inhibition [11]: 24.4%; inhibition [12]: 23.3%
18 | CCc1nc(C(=O)OC)cc2c1[nH]c1ccccc12 | 21.2 | 
19 | COc1cccc2c1[nH]c1c(C(=O)CCC(=O)c3ncc(OC)c4c3[nH]c3c(OC)cccc34)ncc(OC)c12 | 43.8 | 
20 | CCCCn1ccc2c3n(c(=O)c(=O)c(OC)c1-3)c1ccccc21 | 11.7 | 
21 | COc1ccc2c3ccnc4ccc(=O)n(c2c1)c43 | 34.9 | 
22 | COC(=O)/C=C/C(=O)c1ncc(OC)c2c1[nH]c1c(OC)cccc12 | 21 | 
23 | COc1c(OC)c2nc(O)cc3c4ccccc4n(c1=O)c23 | 81.9 | 
24 | CCC1NC(C(=O)O)Cc2c1[nH]c1ccccc21 (configuration not stated) | 20.8 | 

Row | Structure (SMILES) | inhibition [1] [%] | other results
25 | COC(=O)C1Cc2c([nH]c3ccccc23)CN1 (configuration not stated) | 21.3 | 
26 | CC(C)C1NC(C(=O)O)Cc2c1[nH]c1ccccc21 (configuration not stated) | 11.3 | 
27 | COc1cc2nccc3c4ccccc4n(c1=O)c23 [5-METHOXYCANTHINONE] |  | Ratio (Homo sapiens [2]): 1.9; Ratio (Homo sapiens [3]): 3.3; Ratio (Homo sapiens [4]): 4; Ratio (Homo sapiens [5]): 5; pAkt/Akt ratio (HepG2): 1.3; IC50 [6]: 20.3 µM; Ki [7]: 10.3 µM; inhibition [8]: 91%; inhibition [9]: 48.4%; inhibition [10]: 27.5%; inhibition [11]: 22.8%; inhibition [12]: 18.3%
28 | CCCCn1ccc2c3n(c(=O)c(=O)cc1-3)c1ccccc21 | 42 | 
29 | COc1c(OC(C)=O)c(=O)n2c3ccccc3c3ccnc1c32 | 68.8 | 
30 | O=c1ccc2nccc3c4ccccc4n1c23 | 15.3 | 
31 | O=C(O)c1cc2c([nH]c3ccccc32)c(-c2cccc3c2OCO3)n1 | 19.8 | 
32 | COc1cnc(CCn2ccc3c4n(c(=O)c(=O)cc2-4)c2ccccc32)c2c1c1ccccc1n2OC | 43.9 | 
33 | COc1cnc2ccc(=O)n3c4ccccc4c1c23 | 23.7 | 
34 | COc1c(OC)c2c3c(cc(=O)n2C)c2ccccc2n3c1=O | 34.4 | 
35 | O=Cc1nccc2c1[nH]c1ccccc12 | 9.8 | 
36 | NC(=O)c1nccc2c1[nH]c1ccccc12 | 20.3 | 
37 | CCC1NC(C(=O)c2ccccc2)Cc2c1[nH]c1ccccc21 (configuration not stated) | 4.7 | 
38 | O=c1c(O)cc2nccc3c4ccccc4n1c23 | 84.7 | 
39 | Cn1c(=O)cc2c3ccccc3n3c(=O)ccc1c23 | 33.6 | 
40 | CCc1ncc(OC)c2c1[nH]c1ccccc12 | 16.1 | 
41 | COc1c(OC)c2c3c(cc[n+]2[O-])c2ccccc2n3c1=O | 14.8 | 
42 | CCc1ncc(OC)c2c1[nH]c1c(O)cccc12 | 27.1 | 
43 | COc1c(O)c(=O)n2c3ccccc3c3cc(=O)n(C)c1c32 | 26.3 | 
44 | O=c1ccc2c3c(cc[n+]2[O-])c2ccccc2n13 | 50.9 | 
45 | CCOC(=O)c1nccc2c1[nH]c1ccccc12 | 26.9 | 
46 | OCc1nccc2c1[nH]c1ccccc12 | 17 | 
47 | COc1cccc2c1[nH]c1c(CCn3ccc4c5n(c(=O)c(=O)cc3-5)c3ccccc43)ncc(OC)c12 | 48.5 | 
48 | COC(=O)c1nccc2c1[nH]c1ccccc12 | 2.9 | 

Row | Structure (SMILES) | inhibition [1] [%] | other results
49 | O=C(O)C1Cc2c([nH]c3ccccc23)CN1 (configuration not stated) | 26 | 
50 | COc1c(OC(C)=O)c(=O)n2c3ccccc3c3cc(OC(C)=O)nc1c32 | 41.7 | 
51 | COc1c(O)c2nccc3c4cc(O)ccc4n(c1=O)c23 | 30.5 | 
52 | COc1c(OC)c2nccc3c4ccccc4n(c1=O)c23 | 26.5 | 
53 | COCCc1ncc(OC)c2c1[nH]c1c(OC)cccc12 | 28.6 | 
54 | C(=C\c1nccc2c1[nH]c1ccccc12)/c1ccccc1 | 15 | 
55 | CCc1nccc2c1[nH]c1ccccc12 | 30.2 | 
56 | CC(=O)c1nccc2c1[nH]c1ccccc12 | 25.1 | 
57 | CCc1c2[nH]c3ccccc3c2cc[n+]1[O-] | 4.3 | 
58 | CC1NC(C(=O)O)Cc2c1[nH]c1ccccc21 (configuration not stated) | 21.3 | 
59 | O=c1c(CO)cc2nccc3c4ccccc4n1c23 | 33.8 | 
60 | CCn1ccc2c3n(c(=O)c(=O)cc1-3)c1cc(OC)ccc21 | 59.4 | 
61 | COc1cnc(C(=O)CC(CO)c2ncc(OC)c3c2[nH]c2ccccc23)c2[nH]c3ccccc3c12 (configuration not stated) | 33 | 
62 | COc1cccc2c1[nH]c1c(CCC(OC)C(=O)c3nccc4c3[nH]c3ccccc34)ncc(OC)c12 (configuration not stated) | 44.1 | 
63 | O=c1ccc2nccc3c4c(O)cccc4n1c23 | 50.6 | 
64 | COc1cnc(C(C)=O)c2[nH]c3ccccc3c12 | 21.6 | 
65 | O=C(O)c1nccc2c1[nH]c1ccccc12 | 28.5 | 
66 | C=Cc1ncc(OC)c2c3ccccc3n(OC)c12 | 33.5 | 
67 | COCc1c2[nH]c3ccccc3c2cc[n+]1[O-] | 59 | 
68 | Cc1nc(C(=O)O)cc2c1[nH]c1ccccc12 | 18.2 | 
69 | COC(=O)c1cc2c([nH]c3ccccc32)c(C)n1 | 14.3 | 
70 | CCn1ccc2c3n(c(=O)c(=O)c(OC)c1-3)c1ccccc21 | 43.6 | 
71 | Oc1nccc2c1[nH]c1ccccc12 | 8.5 | 
